Compound activity: PubChem, several laboratories
Sampled rows, rich in hits. Any-hit rate of the full collection: about 2.6%.
GRK2 inh = compounds blocking aptamer binding on GRK2 – biochemical, human GRK2, bead flow cytometry, HTS, primary screen | FAM-aptamer displacement from GRK2 | inhibition of aptamer binding, % at 10 µM | hit rate 0.59% among 330,000 | AID 488847, 2010;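 active = inhibition of aptamer binding above 40%, roughly 3 SD of noise, on plates passing a quality check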;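 also: median bead fluorescence of bound FAM aptamer so fluorescent compounds give negative values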
Target sequence (P25098 whole entry, looked up): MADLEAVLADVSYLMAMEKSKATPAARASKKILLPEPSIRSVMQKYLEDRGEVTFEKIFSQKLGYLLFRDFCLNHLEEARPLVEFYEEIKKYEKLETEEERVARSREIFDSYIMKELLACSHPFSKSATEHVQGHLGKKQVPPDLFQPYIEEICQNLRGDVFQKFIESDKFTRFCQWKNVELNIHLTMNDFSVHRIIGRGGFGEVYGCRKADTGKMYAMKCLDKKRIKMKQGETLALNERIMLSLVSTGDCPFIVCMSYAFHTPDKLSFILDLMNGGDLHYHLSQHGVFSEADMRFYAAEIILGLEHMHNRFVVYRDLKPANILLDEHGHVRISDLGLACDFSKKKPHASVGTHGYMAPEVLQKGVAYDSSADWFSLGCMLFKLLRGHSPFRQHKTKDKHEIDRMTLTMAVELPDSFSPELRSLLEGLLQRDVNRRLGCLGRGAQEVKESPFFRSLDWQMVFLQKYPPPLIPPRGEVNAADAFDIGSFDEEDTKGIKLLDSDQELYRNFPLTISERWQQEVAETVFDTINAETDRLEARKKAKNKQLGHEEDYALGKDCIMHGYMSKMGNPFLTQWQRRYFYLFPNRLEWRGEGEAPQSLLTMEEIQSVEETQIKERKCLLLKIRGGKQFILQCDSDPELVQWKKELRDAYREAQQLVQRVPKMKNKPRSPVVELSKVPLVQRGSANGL
Rce1 inh = yeast Rce1p protease inhibitors, primary screen, biochemical, fluorescence, cell-free homogeneous. calls only. yeast membranes, quenched prenylated peptide cleavage fluorescence. hit rate 0.27% among 290,000. CAAX prenyl protease 2 (Saccharomyces cerevisiae (strain ATCC 204508 / S288c)), Q03530;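 active = fall in fluorescence gain of 50% or more versus controls, with final raw signal at or below 3038400; inconclusive = same 50% fall but final raw signal above 3038400; inactive = fall in fluorescence gain under 50%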;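 also: plate controls were neutral control wells for no effect and wells lacking membranes for full effect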
Myeloid diff MLP = induction of myeloid progenitor differentiation, primary screen, cell-based, flow cytometry, MLPCN library. ER-HoxA9 myeloid progenitors, lysozyme-GFP differentiation. calls only at 10 µM. hit rate 1% among 360,000;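 active = normalized GFP-positive differentiation at or above the plate's own cutoff, the solvent-only control mean plus 3 SD; inconclusive = no clear call, values can overlap the other calls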;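 also: cells exposed to compound for four days before flow analysis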
T cell HTS = modulators of CD8 T cell-vesicle binding, primary screen, mouse 2C CD8+ T cells, flow cytometry; 2C CD8+ T cell-vesicle binding; hits give low values; response (vesicle binding), % at 7 µM; hit rate 0.068% among 330,000;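 active = response, share of CD8 T cells binding vesicles, and their 90th percentile fluorescence all below set limits, cut at about 80% in these data, passing the limit was not always enough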;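 also: values below 100% mean blocked vesicle binding to the CD8+ T cells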
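Assay system: 2C TCR transgenic mouse naive CD8+ T cells, MACS-purified | Read-out: CD8+ gate FL2 mean fluorescence as % of same-row positive control | Signal: High-throughput flow cytometry with anti-B7-1 and anti-CD8 staining | Timing: Binding step 1.5 h, 37 °C, antibody labelling 20 min, ice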
SKN-1 block = suppressors of acrylamide-induced Pgst-4::GFP reporter in worms, primary screen, SKN-1 inhibitor project, whole organism, uHTS, GFP/RFP fluorescence ratio, strain VP596; C. elegans VP596 Pgst-4::GFP/RFP ratio, 24 h; inhibition, % at 21.8 µM; hit rate 0.49% among 360,000; AID 624304, 2012;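 active = interference check ratio from 0.5 to 1.5 plus GFP to RFP signal ratio inhibition reaching or exceeding a fixed threshold, cut at about 30% in these data, passing the limit was not always enough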
Rin1-Abl PPI inh = inhibitors of Rin1-Abl protein binding, primary screen, biochemical, TR-FRET; Tyrosine-protein kinase ABL1 (Homo sapiens) + Ras and Rab interactor 1 (Homo sapiens), …; inhibition, % at 7.35 µM; hit rate 0.4% among 360,000; AID 588664, 2011; in the data active = inhibition above about 5%, passing the limit was not always enough
Myeloid diff CP1 = inducers of myeloid progenitor differentiation, confirmation, cell-based, GFP/Mac1 flow cytometry, cherry pick 01. shares compounds with Myeloid diff MLP. ER-HoxA9 myeloid progenitors, GFP/Mac1 double-positive flow. calls only. hit rate 2% among 2,300. AID 651706, 2012;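 active = share of green or green-and-red cells above 9 and 9% in run 1 or 4 and 3% in run 2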
GFP autofluor = compound fluorescence in myeloid differentiation counter-screen; hit rate 7.4% among 2,300; fluorescence response, % (no concentration beside the values); shares compounds with Myeloid diff MLP; ER-HoxA9 myeloid progenitors, no estrogen, GFP autofluorescence flow cytometry; vehicle wells 0%, positive control 100%;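 active = over 5% cells positive for green fluorescent reporter, or over 2% positive for both it and APC stain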;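 also: range taken on the double positive population between DMSO and positive control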
Active calls of the source: *; i = inactive; ? = inconclusive; · = no result given; + = active, no number.

SMILES | GRK2 inh | Rce1 inh | Myeloid diff MLP | T cell HTS | SKN-1 block | Rin1-Abl PPI inh | Myeloid diff CP1 | GFP autofluor
O=C(Nn1c(SCc2cccc([N+](=O)[O-])c2)nc2ccccc2c1=O)c1ccccc1 | 2 | i | i | 440 | 5 | 2 | · | ·
Cc1cc(-c2cc(-c3ccc(Cl)cc3)nc(N)c2C#N)co1 | 4 | i | + | 295 | -9 | 0 | i | 0
Cc1c(C(=O)N/N=C/c2cccnc2)sc(N)c1C#N | 4 | i | i | 169 | 7 | -5 | · | ·
CCC(=O)Nc1nnc(SCC(=O)Nc2ccc3c(c2)OCO3)s1 | 0 | i | i | 381 | -4 | -1 | · | ·
c1ccc(COc2ncnc3c2ncn3CCCN2CCN(c3ncccn3)CC2)cc1 | · | · | i | · | 2 | 6 | i | 0
CC1(C)O[C@H]2CC(=O)OC[C@@]23C1CC(=O)[C@]1(C)C3CC[C@@]2(C)[C@H](c3ccoc3)OC(=O)[C@H]3O[C@]321 (some centres undefined) | 0 | · | + | 122 | -6 | 0 | i | 0
CC(=O)Nc1ccc(C(=O)OCC(=O)Nc2c(F)cccc2F)cc1 | 2 | i | i | 45 | -5 | -3 | · | ·
Oc1ccccc1N=Cc1c(O)ccc2ccccc12 | · | i | + | · | -3 | -4 | i | 0
CC(C)(C)OC(=O)N[C@@H](Cc1ccccc1)C(=O)N1CCC(C(=O)O)CC1 | 1 | i | i | 507 | -20 | 4 | i | 0
Cc1ccc(F)cc1C(=O)N1CCCCC1c1cc(C(=O)NC(C)C)no1 (centres undefined) | · | · | i | · | -14 | -6 | · | ·
Cc1cccc(NC(=O)c2ccccc2SCc2ccc(F)cc2)n1 | 0 | · | + | 197 | 0 | 4 | i | 0
N#C/C(=C\c1cccnc1)C(=O)NC1CCCCC1 | 0 | i | + | 6 | 3 | 0 | i | 1
CC1CC(C)CN(C(=O)C(C)N(C)CC(=O)Nc2ccc(Cl)cc2)C1 (centres undefined) | 0 | i | i | 415 | 0 | 0 | · | ·
CC(C(=O)Nc1nccs1)N1C(=O)c2ccccc2S1(=O)=O (centres undefined) | 1 | i | i | 332 | 8 | -5 | · | ·
Cn1nc(C(F)(F)F)c(C(=O)Nc2ccc(F)cc2F)c1Oc1cccc(Cl)c1 | 0 | i | i | 277 | 3 | -2 | · | ·
CC1CCCCC1NC(=O)CCNS(=O)(=O)c1cc(Br)cnc1N (centres undefined) | 0 | i | i | 396 | 1 | 7 | · | ·
O=c1[nH]c2ccc(NCc3ccc(OCc4ccccc4Cl)cc3)cc2[nH]1 | 1 | i | i | 196 | -3 | 2 | · | ·
CCOC(=O)CC[C@H](NC(=O)Cn1cc(C)c(=O)[nH]c1=O)C(=O)OCC | · | · | i | · | 1 | 1 | · | ·
Cc1ccc(NC(=O)COC(=O)c2ccc3ncsc3c2)c(C)c1 | · | · | i | · | -6 | 4 | · | ·
CCCc1cc(CN2CCOCC2)c(O)c(CN2CCOCC2)c1O | · | · | i | · | -7 | 0 | · | ·
O=S(=O)(c1ccccc1)N1CCC2(CC1)OCCO2 | 0 | i | i | 145 | 13 | 1 | · | ·
Cc1ccc(S(=O)(=O)NCCC(=O)N2CCN(Cc3ccccc3)CC2)cc1 | 0 | i | + | 833 | -8 | 3 | i | 0
C(=C\c1ccco1)/C1=NN(c2ccccc2)C(c2ccco2)C1 (centres undefined) | 0 | i | + | 237 | 13 | -3 | i | 2
O=C(Nc1cccc(S(=O)(=O)N2CCCCCC2)c1)c1cncc(Br)c1 | 1 | · | i | 328 | -11 | 5 | i | 0
COC(=O)c1cc2c(=O)c3ccccc3oc2nc1/C=C/N(C)C | 2 | i | + | 178 | -7 | 2 | + | 1
SMILES | GRK2 inh | Rce1 inh | Myeloid diff MLP | T cell HTS | SKN-1 block | Rin1-Abl PPI inh | Myeloid diff CP1 | GFP autofluor
COC(=O)c1ccccc1NC(=S)NC(NC(=O)c1ccco1)C(Cl)(Cl)Cl (centres undefined) | 0 | i | i | 616 | 1 | 1 | · | ·
N#Cc1ccc(Cl)cc1NC(=O)CN1C(=O)C(=O)N(CCC2=CCCCC2)C1=O | · | · | i | · | 12 | -2 | · | ·
O=C(Nc1ccc(Cl)cn1)c1ccccc1SCc1ccccc1 | 0 | i | · | 252 | -6 | -1 | · | ·
Cc1noc(/C=C/c2ccco2)c1S(=O)(=O)N1CCC(C(=O)N(C)Cc2ccccc2)CC1 | 5 | i | i | i | -3 | -4 | · | ·
CC1(C)CC(NS(=O)(=O)c2ccc(Cl)cc2)CC(C)(C)N1 | 0 | i | i | 564 | -1 | 1 | · | ·
COc1ccc(-c2nnc(NC(=O)c3ccc(S(=O)(=O)N4COCC4(C)C)cc3)o2)cc1 | 0 | i | i | 371 | 6 | 0 | i | 5.3*
Cc1ccc(NC(=O)CSc2nnc(NC(=O)c3ccco3)s2)cc1 | 1 | · | i | 306 | -3 | -1 | · | ·
O=C(O)C1C2C=CC(C2)C1C(=O)OC1CC2CCC1C2 (centres undefined) | 2 | i | + | 544 | 3 | 6 | i | 0
CCc1ccc(NC(=O)C(C)n2nc(C)c([N+](=O)[O-])c2C)cc1 (centres undefined) | 0 | i | i | 196 | 4 | 3 | · | ·
O=C(Nc1cccc(-c2csc(Nc3cccc(C(F)(F)F)c3)n2)c1)c1ccccc1 | 0 | i | i | 252 | 17 | 1 | · | ·
CCSCCC(NC1=CC(=O)CC(C)(C)C1)C(=O)O (centres undefined) | 3 | i | + | 752 | -2 | 1 | i | 0
N#CC(c1nc2ccccc2nc1OCCO)S(=O)(=O)c1ccccc1 (centres undefined) | 1 | i | i | 64 | 3 | -1 | · | ·
O=C1S/C(=C\c2ccc(N3CCOCC3)o2)C(=O)N1c1ccccc1 | 0 | i | + | 458 | 11 | 6 | i | 9.6*
